STK33 kinase inh: inhibitors of human STK33 kinase; Q9BYT3; 0.073% of 320,000 active; inhibition, % at 10 µM; purified STK33, MBP phosphorylation, ADP-Glo luminescence;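 active = inhibition at or above 25%, using the most active replicate where run in duplicate; inactive = inhibition below 25%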
HSV augment: HSV replication enhancement | maximum fold increase | HSV replication augmentation in cells, fold increase | 0.005% of 220,000 active; in the data active = maximum fold increase above about 1.5; inconclusive = no clear call, values can overlap the other calls; tested in PC3 cells
Rce1 inh: inhibitors of yeast Ras-converting enzyme | Q03530 | yeast membranes, quenched prenylated peptide cleavage fluorescence | calls only | 0.27% of 290,000 active;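 active = fall in fluorescence gain of 50% or more versus controls, with final raw signal at or below 3038400; inconclusive = same 50% fall but final raw signal above 3038400; inactive = fall in fluorescence gain under 50%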
Target sequence (Q03530 whole entry, looked up): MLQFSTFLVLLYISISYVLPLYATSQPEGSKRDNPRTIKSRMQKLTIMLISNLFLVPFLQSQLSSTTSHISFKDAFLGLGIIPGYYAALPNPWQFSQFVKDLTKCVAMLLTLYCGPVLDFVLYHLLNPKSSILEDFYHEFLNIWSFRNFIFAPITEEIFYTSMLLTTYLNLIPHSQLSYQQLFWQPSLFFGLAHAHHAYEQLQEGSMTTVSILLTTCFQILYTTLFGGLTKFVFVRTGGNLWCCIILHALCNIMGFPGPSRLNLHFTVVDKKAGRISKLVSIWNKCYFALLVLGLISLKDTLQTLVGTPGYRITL
GSK3beta inhib: inhibitors of human GSK3beta kinase; GST-GSK3beta kinase, ADP-Glo luminescence, 60 min; hits give low values; activity score (negative = inhibition), % at 10 µM; 0.038% of 300,000 active;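 active = more than half of replicate wells score below -50%, meaning over 50% inhibition versus plate controls; inconclusive = some replicates but at most half score below -50%; inactive = no replicate scores below -50%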
Target sequence (P49841 whole entry, looked up): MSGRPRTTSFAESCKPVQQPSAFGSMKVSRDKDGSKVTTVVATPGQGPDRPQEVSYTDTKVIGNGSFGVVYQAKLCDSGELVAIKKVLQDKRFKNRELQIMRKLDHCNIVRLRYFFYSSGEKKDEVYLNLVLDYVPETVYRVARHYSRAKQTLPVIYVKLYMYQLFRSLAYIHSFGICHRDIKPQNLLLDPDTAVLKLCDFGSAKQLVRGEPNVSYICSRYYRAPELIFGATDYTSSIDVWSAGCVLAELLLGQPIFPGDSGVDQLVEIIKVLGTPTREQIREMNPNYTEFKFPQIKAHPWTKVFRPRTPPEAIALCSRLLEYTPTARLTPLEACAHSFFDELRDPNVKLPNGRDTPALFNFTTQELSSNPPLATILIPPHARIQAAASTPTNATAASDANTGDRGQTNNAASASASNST
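Test system – GST-tagged human GSK3beta kinase, cell-free · Incubation – 60 min enzyme reaction, room temperature · Signal – ADP-Glo luminescence · Also added – peptide substrate and ATP at 25 µM · Controls – DMSO neutral wells and GW8510 at 20 µM as positive · Buffer or medium – Tris/MgCl2 kinase buffer · Measure – Luminescence-derived activity versus plate DMSO and GW8510 wells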
Hep lipid drop: modulators of hepatic lipid droplet formation | inhibition, % at 6.5 µM | AML12 mouse hepatocytes, oleate lipid droplets, BODIPY imaging | AID 1656 | 0.4% of 240,000 active;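 active = lipid droplet intensity inhibited by at least 50%, with more than 500 cells counted; inconclusive = wells with under 300 cells, treated as cytotoxic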
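Material – mouse AML12 hepatocyte cell line, fixed after treatment · Compound dosing – one dose, 6.5 µM compound · Times – compound with oleate, overnight · Measured by – Image-based BODIPY and DAPI two-channel analysis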
GSK3 alpha inh: blocks human GSK-3 alpha kinase | 0.1% of 320,000 active | P49840 | inhibition, % at 10 µM | ADP-Glo luminescence, 60 min;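 active = more than half of replicates show inhibition above 20%; inconclusive = some but at most half of replicates above 20% inhibition; inactive = no replicate shows inhibition above 20%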;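 note: GST-tagged GSK-3 alpha with peptide substrate and 25 µM ATP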
Large screens that a line does not name were inactive; ! = a repeat was not active. Compounds with a hit are over-represented: about 0.7% of the library has one in this group of screens.

COC(=O)c1cc(C)ccc1OCc1ccc([N+](=O)[O-])cc1	none (no result: Hep lipid drop)
CCOc1ccccc1CNC(=O)c1cc2occc2n1C	Rce1 inh active
COc1ccc(C(=O)O/N=C(\C)c2ccccc2)cc1	STK33 kinase inh 28.8
CC1CC(C)CN(CCCNC(=O)C2CCCN(S(=O)(=O)N3CC(C)CC(C)C3)C2)C1 (stereo unspecified)	none (no result: HSV augment)
CC(=O)Nc1ccc(NC(=S)NC(=O)/C=C/c2ccc(Cl)cc2)cc1	none
COCc1ccc(C(=O)N2CCCC(C(=O)c3ccc(SC)cc3)C2)s1 (stereo unspecified)	none (no result: HSV augment)
COc1ccccc1CC(=O)NC1CCCCCC1	none (no result: HSV augment, Hep lipid drop)
CC(=O)Nc1ccc(S(=O)(=O)Nc2cccc(-c3nc4ccccc4o3)c2)cc1	Rce1 inh active
C=CCN1C(=O)C2C(C(=O)NC3CCCC3)C3C=CC2(O3)C1C(=O)NC1CCCC1 (stereo unspecified)	none (no result: HSV augment)
Cc1cc(-c2ccccc2)n2nc(C)c(C#N)c2n1	Rce1 inh active
COc1cccc(CNC(=O)CCNC(=O)C2CCN(S(=O)(=O)c3ccc(F)cc3)CC2)c1	none (no result: HSV augment)
CCCCCCCCCCC[N+](C)(C)CC/C=C1/c2ccccc2Sc2ccc(Cl)cc21	STK33 kinase inh 30.9, Rce1 inh active (no result: HSV augment, Hep lipid drop)
Cc1ccc(-n2ncc3c2CCCC3NC(=O)c2ccoc2)cc1C (stereo unspecified)	none (no result: HSV augment)
CC(C)(C)C(=O)NC(=S)Nc1sc2c(c1C(N)=O)CCC2	GSK3 alpha inh 68.6
Fc1ccc(-c2cnc[nH]2)cc1	STK33 kinase inh 29.2
COc1cccc(/C=N/NC(=O)c2nnn(-c3nonc3N)c2C(C)C)c1OCc1ccc(F)cc1	Rce1 inh active (no result: HSV augment)
CN(C)/C=C/c1c([N+](=O)[O-])c2ccc(O)cc2n1-c1ccccc1	GSK3beta inhib -56.5, GSK3 alpha inh 56.2
COCCC1CCCCN1C(=O)c1cccc(OC2CCN(S(C)(=O)=O)CC2)c1 (stereo unspecified)	none (no result: HSV augment)
Cc1c(CCC(=O)O)c(=O)oc2cc(OCc3cccc(F)c3)ccc12	Rce1 inh active (no result: HSV augment, Hep lipid drop)
N#CCCn1cc(/C=N/O)c(-c2cccc([N+](=O)[O-])c2)n1	GSK3 alpha inh 63.9
CCCc1nc2ccccc2c(C(=O)OCC(=O)NCc2ccc3c(c2)OCO3)c1CC	none (no result: Rce1 inh)
CC(C)CC(=O)NC(=S)Nc1sc2c(c1C(N)=O)CCC2	none
Nc1nnc(-c2ccncc2)s1	Rce1 inh active (no result: Hep lipid drop)
CCOC(=O)c1ccc(NC(=O)CCc2nnc3ccc(N4CCCC4)nn23)cc1	none (no result: HSV augment)
O=c1cc(-c2ccncc2)oc2c1ccc1ccccc12	GSK3 alpha inh 53.8 (no result: HSV augment)
Cc1ccc(/C(=N\S(=O)(=O)c2ccc(Br)cc2)Nc2ccccc2C)cc1	none (no result: HSV augment)
CC(C)c1cccc(C(C)C)c1NC(=O)CN1C(=O)NC2(CCCCCCC2)C1=O	none (no result: HSV augment, Rce1 inh, GSK3beta inhib, Hep lipid drop)
CCCCCCCCCC[N+](C)(C)CC/C=C1/c2ccccc2Sc2ccc(Cl)cc21	STK33 kinase inh 32.4, Rce1 inh active (no result: HSV augment, Hep lipid drop)
COc1ccc(C)cc1NC(C)C(=O)NC(=O)NC1CCCCC1 (stereo unspecified)	none (no result: HSV augment, Rce1 inh, GSK3beta inhib, Hep lipid drop)
COC(=O)C(Cc1ccccc1)OS(N)(=O)=O (stereo unspecified)	Rce1 inh active (no result: HSV augment)
CCOC(=O)c1cc(CC)sc1NC(=O)COC	none
O=C(CSc1n[nH]c(-c2ccc(S(=O)(=O)N3CCCCC3)cc2)n1)Nc1nccs1	Rce1 inh active (no result: HSV augment)
CCOc1cc(C2C3=C(CC(C)(C)CC3=O)Nc3n[nH]c(C)c32)ccc1O (stereo unspecified)	GSK3beta inhib -61.4, GSK3 alpha inh 93.8
Fc1cccc(Nc2nc(-c3ccncc3)nc3ccccc23)c1	GSK3beta inhib -75.0
COc1ccccc1OCC(=O)Nc1oc(-c2ccccc2)c(-c2ccccc2)c1C#N	none (no result: Rce1 inh, GSK3beta inhib)
CCN(CC)CCCN1C=C2C(=O)C(C)(OC(=O)CCc3ccccc3)C(=O)C=C2C=C1c1ccc(C#N)cc1 (stereo unspecified)	none
Cc1ccc(N(CC(O)CN2CCCCC2)S(=O)(=O)c2ccccc2)cc1 (stereo unspecified)	GSK3 alpha inh 94.2 (no result: HSV augment)
N#CC(C#N)=C1NC(N)=C(C#N)C(c2ccccc2)=C1C#N	Rce1 inh active (no result: HSV augment, Hep lipid drop)
O=C(CSc1nnc(CCCN2C(=O)c3cccc4cccc(c34)C2=O)n1-c1ccccc1)N1CCN(CCO)CC1	none
CC(=O)Nc1ccc(S(=O)(=O)NC2=C(N3CCN(C)CC3)C(=O)c3ccccc3C2=O)cc1	none (no result: HSV augment)
COc1ccc(OC)c(/C=N/c2c(-c3ccc(O)c(OC)c3)nc3ccccn23)c1	Rce1 inh active
CC(C)c1c(C(=O)N/N=C/c2cccc3ccccc23)nnn1-c1nonc1N	Rce1 inh active (no result: HSV augment)
CCN(CC)CCCN(Cc1cc2cc3c(cc2[nH]c1=O)OCO3)C(=S)NCCCN(C)C	Rce1 inh active (no result: HSV augment)
CCOC(=O)CC1C(=O)NCCN1C(=O)c1cc2c(=O)n3cccc(C)c3nc2s1 (stereo unspecified)	Rce1 inh active (no result: HSV augment, Hep lipid drop)
Cc1nn(C(C)C(=O)NCCCc2ccccc2)c(=O)c2nn(-c3ccccc3)c(C)c12 (stereo unspecified)	none (no result: HSV augment)
O=C(CCNS(=O)(=O)c1ccc(Br)cc1)NCCc1ccc(Cl)cc1	none (no result: HSV augment)
CC1(C)Cc2cccc(C(=O)Nc3ccncc3)c2O1	GSK3 alpha inh 72.8
CC(C)c1c(C(=O)N/N=C/c2c[nH]c3ccccc23)nnn1-c1nonc1N	Rce1 inh active (no result: HSV augment)
Cc1cc(C)n(CC(=O)NC2CCCCC2C)c(=O)c1C#N (stereo unspecified)	Rce1 inh active (no result: HSV augment, Hep lipid drop)
Cc1cc(Cl)c2oc(C(=O)N3CCN(C(=O)c4ccco4)CC3)c(C)c2c1	Rce1 inh active (no result: HSV augment)
COC(C[C@H](O)C[C@@H](O)COCc1ccccc1)OC	none (no result: STK33 kinase inh, GSK3 alpha inh)
CCN(CC)S(=O)(=O)c1ccc(S(=O)(=O)N(CC(=O)Nc2ccccc2)CC2CCCO2)cc1 (stereo unspecified)	none (no result: Hep lipid drop)
CC1CCN(C(=O)c2cc3nc(-c4ccccc4)cc(-c4ccccc4)n3n2)CC1	Rce1 inh active
Cn1c(=O)c2c(ncn2CC(=O)Nc2cc(S(=O)(=O)N3CCCCC3)ccc2O)n(C)c1=O	none (no result: HSV augment, Rce1 inh, GSK3beta inhib, Hep lipid drop)
CCCCCCCCCCCCCCCCn1cc[n+](C)c1	STK33 kinase inh 26.8!
CCNc1c(C(=O)O)ccc2c1C(=O)c1ccccc1C2=O	none
CC12CN3CC(C)(CN(C1)C3c1ccc(Br)cc1)C2 (stereo unspecified)	none
CCn1c2ccc(C)cc2c2nc3cc(C(=O)O)ccc3nc21	STK33 kinase inh 56.6
CN(C)C/C=C/C(=O)Nc1cccc(-c2c[nH]c3ncnc(Oc4ccc(NC(=O)CC(=O)Nc5ccc(F)cc5)cc4F)c23)c1	STK33 kinase inh 62.5 (no result: HSV augment, Rce1 inh, GSK3beta inhib, Hep lipid drop)
COc1ccc(N2CCN(C(=O)c3ccc(COc4ccc([N+](=O)[O-])cc4)o3)CC2)cc1	none (no result: STK33 kinase inh, HSV augment, GSK3 alpha inh)
Cc1cccc(N=CC=C2OC(C)(C)C(C)(C)O2)c1	none (no result: STK33 kinase inh, GSK3 alpha inh)
O=C(O)COc1ccc2occ(C(=O)c3ccccc3)c2c1	GSK3 alpha inh 82.8
O=C1NC(=O)/C(=C\c2ccc(O)cc2O)S1	STK33 kinase inh 35.5
C=CCN=C(NC#N)SCC(=O)c1cccc(OC)c1	GSK3beta inhib -69.0, GSK3 alpha inh 82.4 (no result: Hep lipid drop)
Cc1ccc(C(=O)c2coc3ccc(OCC(=O)O)cc23)cc1	GSK3beta inhib -71.5, GSK3 alpha inh 88.8

Source: PubChem BioAssay
